SENP6 block = SENP6 protease inhibitors, primary screen, biochemical, luminescence, uHTS; actives 1.8% (n = 330,000); inhibition, % at 10 µM; AID 2599, 2010; Sentrin-specific protease 6 (Homo sapiens), Q9GZR1; Recombinant SENP6 catalytic domain, aminoluciferin luminescence;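 active means inhibition above about 50% at the single tested dose, limit read from the data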;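 further: plate controls were DMSO wells with enzyme for no effect and DMSO wells lacking enzyme for full effect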
SENP8 block-1 = human SENP8 protease inhibitors, primary screen, biochemical, fluorescence, Nedd8 protein substrate, uHTS; Sentrin-specific protease 8 (Homo sapiens), Q96LD8; inhibition, % at 20 µM; actives 0.64% (n = 360,000); recombinant SENP8; in the data active means inhibition mostly above about 40%, no sharp cut-off; inactive means mostly below about 27%
SENP1 FRET inh = human SENP1 catalytic domain inhibitors, primary screen, biochemical, FRET, uHTS. AID 624204, 2012. actives 0.21% (n = 360,000). recombinant SENP1 catalytic domain, CyPet-SUMO1-YPet FRET cleavage. inhibition, % at 10 µM. Sentrin-specific protease 1 (Homo sapiens), Q9P0U3;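 active means inhibition at least 30% at 10 µM, raw YFP signal under a set limit, fluorescence ratio 0.5 to 1.5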;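 further: 0% = enzyme with DMSO and 100% = no enzyme wells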
Target sequence (Q9P0U3 419-644 limits assumed): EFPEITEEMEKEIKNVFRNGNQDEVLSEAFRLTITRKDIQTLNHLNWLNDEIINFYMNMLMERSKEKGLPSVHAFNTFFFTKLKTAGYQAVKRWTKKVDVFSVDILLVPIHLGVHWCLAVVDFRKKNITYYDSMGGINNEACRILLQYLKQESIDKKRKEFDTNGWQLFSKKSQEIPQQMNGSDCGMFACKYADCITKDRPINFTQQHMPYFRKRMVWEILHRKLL
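Test system: recombinant human SENP1 catalytic domain, His6-tagged / Medium: pH 8 Tris buffer with EDTA, NaCl, BME, BSA, NP40, catalase / Also added: SUMO1 FRET substrate flanked by Cypet and Ypet, 25 nM / Times: 50 min reaction at room temperature / Signal: FRET, CFP and YFP emission / Control set: no-enzyme low control and enzyme-plus-DMSO high control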
SENP8 block-2 = SENP8 protease inhibitors, primary screen, biochemical, luminescence. inhibition, % at 10 µM. actives 1.2% (n = 330,000). purified SENP8, Z-RLRGG-aminoluciferin cleavage. Sentrin-specific protease 8 (Homo sapiens), Q96LD8; in the data active means inhibition above about 50%
SENP7 block = SENP7 protease inhibitors, primary screen, biochemical, luminescence, uHTS. recombinant SENP7, Z-RLRGG-aminoluciferin luminescence, 40 min. inhibition, % at 5 µM. AID 434973, 2010. actives 1.5% (n = 330,000);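 active means inhibition above about 50% at the single test dose, limit read from the data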;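 further: plate controls were DMSO with enzyme for no effect and no enzyme buffer wells for full effect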
SENP8 confirm = SENP8 protease inhibitors, retest, confirmation, biochemical, luminescence, single concentration. Recombinant SENP8, Z-RLRGG-aminoluciferin luminescence, 60 min. shares compounds with SENP7 block. actives 40% (n = 6,200). AID 488912, 2010. inhibition, % at 12.5 µM;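 active means mean inhibition across replicates above about 50%, limit read from the data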
SENP6 confirm = SENP6 protease inhibitors, confirmation, biochemical, luminescence, single concentration. AID 488915, 2010. inhibition, % at 12.5 µM. shares compounds with SENP7 block. actives 58% (n = 6,200). recombinant SENP6, Z-RLRGG-aminoluciferin luminescence
SENP7 confirm = SENP7 protease inhibitors, retest, confirmation, biochemical, luminescence, single concentration; recombinant SENP7, Z-RLRGG-aminoluciferin luminescence, 40 min; shares compounds with SENP7 block; inhibition, % at 12.5 µM; AID 488917, 2010; actives 69% (n = 6,200)
Casp3 SENP sel = caspase-3 protease inhibitors, confirmation, selectivity assay for SENP inhibitor project, biochemical, single concentration. inhibition, % at 12.5 µM. shares compounds with SENP7 block. actives 60% (n = 6,200). AID 488918, 2010. purified caspase-3, Z-DEVD-aminoluciferin luminescence, 60 min;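 active means mean inhibition above about 50%, limit read from the data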;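 further: plate controls were enzyme with DMSO for no effect and wells without caspase-3 for full effect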
Target sequence (P42574 28-227 limits assumed): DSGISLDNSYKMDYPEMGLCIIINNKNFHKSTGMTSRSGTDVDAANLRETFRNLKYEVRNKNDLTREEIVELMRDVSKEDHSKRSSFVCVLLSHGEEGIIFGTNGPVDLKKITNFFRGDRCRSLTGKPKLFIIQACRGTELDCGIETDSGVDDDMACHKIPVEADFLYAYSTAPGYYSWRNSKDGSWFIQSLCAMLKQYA
SENP luc ctr = interferes with luciferase luminescence in SENP counter-screen; actives 39% (n = 6,200); inhibition, % at 12.5 µM; shares compounds with SENP7 block; Pre-incubated SENP8/Z-RLRGG-aminoluciferin, luciferase luminescence interference;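 active means mean inhibition above about 50% when retested at one dose, limit read from the data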;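 further: plate controls were DMSO wells with completed reaction for no effect and substrate without enzyme for full effect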
Starred values were filed as active, the others as inactive; · = not tested or not shown. This is a sample that favours compounds with a hit; in the whole collection about 2.5% have one here.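 How the source made its calls, unless noted: active means mean inhibition above about 50% in the one-dose retest (limit read from the data); inactive means the rest.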

SMILES	SENP6 block	SENP8 block-1	SENP1 FRET inh	SENP8 block-2	SENP7 block	SENP8 confirm	SENP6 confirm	SENP7 confirm	Casp3 SENP sel	SENP luc ctr
O=C(Nc1nc2c(F)cccc2s1)c1ccc([N+](=O)[O-])o1	70.6*	3.9	-2.3	42.6	23.0	-25.6	-18.7	-9.6	-2.9	-6.8
O=C(Nc1ccc(-c2nc3ccccc3[nH]2)cc1)c1ccco1	91.1*	-68.9	-0.2	83.7*	85.8*	86.9*	86.7*	96.4*	87.8*	64.9*
CC(C)n1cnc2c(NCc3ccccc3)cc(N[C@H](C)CO)cc21	-20.3	-73.4	-16.1	81.0*	46.9	85.0*	90.4*	67.8*	97.3*	-3.3
O=C(COC(=O)Cn1cnc2ccccc21)Nc1cc(S(=O)(=O)N2CCOCC2)ccc1Cl	2.4	8.8	1.0	-4.5	-3.6	·	·	·	·	·
CN(C)c1ccc(/C=N/N=C/c2ccccc2O)cc1	86.2*	-25.7	-26.7	83.6*	97.4*	47.3	58.0*	60.9*	58.9*	34.1
CCOC(=O)c1cccc(NC(=O)c2ccc3c(c2)OCO3)c1	59.8*	14.2	0.3	24.3	44.6	51.0*	46.9	74.4*	54.1*	37.8
Cc1cccc(NC(=O)COc2ccc3oc4c(c3c2)CCCC4)n1	-4.0	-15.0	1.7	-0.8	3.7	·	·	·	·	·
CC(C)C1Oc2ccccc2C(=O)N(CC(=O)c2ccc3c(c2)OCCO3)C1=O (centres undefined)	15.6	3.8	1.1	-20.4	55.5*	2.0	5.7	12.6	25.9	-3.6
Fc1ccccc1CNc1ncnc2sccc12	87.1*	-3.9	-28.7	-6.0	-0.3	-5.7	-5.4	-11.5	0.3	3.6
Cc1ccc(NC(=O)C2CCN(S(=O)(=O)c3ccc(C(C)(C)C)cc3)CC2)cc1S(=O)(=O)N1CCOCC1	·	-1.5	2.7	·	·	·	·	·	·	·
CCOc1ccc(-c2cc(C(=O)OC)nc3c2c(=O)n(C)c(=O)n3C)cc1	17.0	-433.9	-4.9	8.5	-3.0	·	·	·	·	·
Brc1ccc(-c2noc(-c3ccccn3)n2)o1	85.3*	22.8	-2.4	86.2*	91.1*	40.4	86.3*	98.6*	93.1*	38.8
CN(c1ccccc1)S(=O)(=O)c1ccc(NC(=O)CC(=O)c2ccccc2)cc1	·	-8.7	-1.1	·	·	·	·	·	·	·
COc1cccc(/C=N/NC(=O)c2ccoc2C)c1O	91.5*	-43.1	-1.4	87.4*	94.5*	93.0*	93.3*	100.2*	96.6*	39.9
COc1ccccc1S(=O)(=O)N(C)C[C@H]1OCc2cnnn2CCCC(=O)N([C@H](C)CO)C[C@H]1C	·	6.8	0.3	·	·	·	·	·	·	·
O=C(Nc1nc2ccc(S(=O)(=O)N3CCCC3)cc2s1)c1cccs1	25.8	-301.2	2.4	-6.5	0.8	·	·	·	·	·
CCN(CC)C(=O)COc1ccc(C=O)cc1OC	-5.4	12.1	0.9	-12.3	-5.9	·	·	·	·	·
O=C(Nc1cccc(NC(=O)c2cccc(F)c2)n1)c1cccc(F)c1	-22.1	14.4	-4.4	-5.5	-8.4	·	·	·	·	·

High-throughput results deposited in PubChem by Sanford-Burnham Center for Chemical Genomics.
